Results as given in ChEMBL document CHEMBL2046346, “Discovery of phenylpropanoic acid derivatives containing polar functionalities as potent and orally bioavailable G protein-coupled receptor 40 agonists for the treatment of type 2 diabetes” (J Med Chem, 2012).
The source made the active and inactive calls. The rule behind the calls is not given here.

Experiments:
HepG2 [1] = assay: Induction of apoptosis in human HepG2 cells assessed as caspase 3/7 activity at 10 uM after 24 hrs by caspase Glo assay relative to staurosporine; assay type: cell-based; details: hepg2, 24 h
Procedure, shortened: (§1)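 HepG2 cells seeded 2 × 10^4/well, treated 1 day in DMEM with 0.5% FBS, 2 mM L-glutamine, 1 mM pyruvate. Caspase-Glo 3/7 luminescence; activity = (compound − 1% DMSO)/(30 μM staurosporine − 1% DMSO) ×100, n = 3.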

[2] = Metabolic stability in human hepatic microsomes; assay type: ADME; details: liver microsomes, read-out: Stability
Rattus norvegicus [3] = species: Rattus norvegicus; assay: Insulinotropic activity in rat INS1(833/15) cells assessed as increase in insulin secretion at 1 uM after 2 hrs by competitive enzyme immunoassay in the presence of 16 mM glucose; assay type: functional, cell-based
Procedure, shortened: (§2)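 INS-1 833/15 cells seeded on poly-L-lysine, cultured 2 days, preincubated in KRBH (0.2% FFA-free BSA) with 1 mM glucose, then 2 h in KRBH at 1–16 mM glucose with or without compound (DMSO vehicle). Secreted insulin by EIA; expressed as fold over 1 mM glucose alone, mean ± SD (n = 3–6).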

HepG2 [4] = assay: Induction of apoptosis in human HepG2 cells assessed as caspase 3/7 activity at 30 uM after 24 hrs by caspase Glo assay relative to staurosporine; assay type: cell-based; details: hepg2, 24 h; procedure, shortened: as §1
[5] = Cytotoxicity against human HepG2 cells assessed as intracellular ATP level at 30 uM after 24 hrs by ATPlite assay relative to control; assay type: cell-based; details: read-out: Activity
Procedure, shortened: (§3)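 HepG2 cells seeded 2 × 10^4/well, treated 1 day in DMEM with 0.5% FBS, 2 mM L-glutamine, 1 mM pyruvate. ATP measured by ATPlite luminescence; % of 1% DMSO control (RLU ratio ×100), n = 3.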

[6] = target: Free fatty acid receptor 1 (Rattus norvegicus, UniProt Q8K3T4); assay: Displacement of 3-[4-({2',6'-dimethyl-6-[(4-[3H])phenylmethoxy]biphenyl-3-yl}methoxy)phenyl] propanoic acid from rat GPR40 receptor expressed in CHO cell membrane after 90 mins by liquid scintillation counting in the presence of 0.2% BSA; assay type: cell membranes
Sequence of Free fatty acid receptor 1 (Rattus norvegicus, UniProt Q8K3T4) (Q8K3T4 whole entry): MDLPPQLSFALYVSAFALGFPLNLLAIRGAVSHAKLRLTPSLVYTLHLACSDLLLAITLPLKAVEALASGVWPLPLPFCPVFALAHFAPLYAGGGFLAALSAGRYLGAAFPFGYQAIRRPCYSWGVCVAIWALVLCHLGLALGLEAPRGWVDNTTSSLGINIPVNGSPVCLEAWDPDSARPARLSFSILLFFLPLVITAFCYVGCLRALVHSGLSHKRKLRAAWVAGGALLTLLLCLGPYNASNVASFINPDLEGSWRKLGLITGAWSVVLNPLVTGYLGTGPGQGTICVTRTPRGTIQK
Procedure, shortened: (§4)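 Membranes from CHO lines stably expressing human or rat GPR40, buffer 25 mmol/L Tris-HCl pH 7.5, 5 mmol/L EDTA, protease inhibitors, 0.05% CHAPS, 0.2% fatty-acid-free BSA. Tritiated ligand at 2 or 6 nmol/L with graded test compound, 90 min room temperature, GF/C filtration, scintillation counting. Nonspecific binding: 10 μmol/L unlabeled ligand. IC50 by nonlinear regression, Ki = IC50/(1+[L]/Kd).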

Rattus norvegicus [7] = species: Rattus norvegicus; assay: Insulinotropic activity in rat INS1(833/15) cells assessed as increase in insulin secretion at 1 uM after 2 hrs by competitive enzyme immunoassay in the presence of >6 mM glucose; assay type: functional, cell-based; procedure, shortened: as §2
[8] = target: T1, Free fatty acid receptor 1 (Homo sapiens, UniProt O14842); assay: Agonist activity at human GPR40 receptor expressed in CHO cells assessed as increase in intracellular calcium level for 90 secs by FLIPR assay in the presence of 0.1% BSA; assay type: functional, cell-based
T1 sequence (O14842 whole entry): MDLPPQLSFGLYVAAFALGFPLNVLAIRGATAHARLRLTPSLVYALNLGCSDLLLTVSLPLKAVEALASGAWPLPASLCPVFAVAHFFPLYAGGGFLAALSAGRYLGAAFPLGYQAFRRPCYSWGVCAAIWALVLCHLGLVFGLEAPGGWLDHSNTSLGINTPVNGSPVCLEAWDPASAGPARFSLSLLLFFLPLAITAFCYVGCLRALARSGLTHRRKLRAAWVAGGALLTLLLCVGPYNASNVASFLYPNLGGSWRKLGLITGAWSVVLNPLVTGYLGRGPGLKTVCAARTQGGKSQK
Procedure, shortened: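 CHO dhfr cells stably expressing human GPR40 plated overnight, loaded 60 min at 37 °C with Fluo 4 AM (2.5 μg/mL), 2.5 mmol/L probenecid, 0.1% fatty acid-free BSA. Ca2+ rise after compound addition read 90 s; response scaled between vehicle (0%) and 10 μM γ-linolenic acid (100%).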

Rattus norvegicus [9] = species: Rattus norvegicus; assay: Insulinotropic activity in rat INS1(833/15) cells assessed as increase in insulin secretion at 1 uM after 2 hrs by competitive enzyme immunoassay in the presence of 4 mM glucose; assay type: functional, cell-based; procedure, shortened: as §2
[10] = Cytotoxicity against human HepG2 cells assessed as intracellular ATP level at 10 uM after 24 hrs by ATPlite assay relative to control; assay type: cell-based; details: read-out: Activity; procedure, shortened: as §3
[11] = Lipophilicity, log D of the compound by RP-HPLC analysis; assay type: physicochemical
Rattus norvegicus [12] = species: Rattus norvegicus; assay: Insulinotropic activity in rat INS1(833/15) cells assessed as increase in insulin secretion at 1 uM after 2 hrs by competitive enzyme immunoassay in the presence of 1 mM glucose; assay type: functional, cell-based; procedure, shortened: as §2
Rattus norvegicus [13] = species: Rattus norvegicus; assay: Insulinotropic activity in rat INS1(833/15) cells assessed as increase in insulin secretion at >0.1 uM after 2 hrs by competitive enzyme immunoassay in the presence of 11 mM glucose; assay type: functional, cell-based; procedure, shortened: as §2
Rattus norvegicus [14] = species: Rattus norvegicus; assay: Insulinotropic activity in rat INS1(833/15) cells assessed as increase in insulin secretion after 2 hrs by competitive enzyme immunoassay in the presence of 11 mM glucose; assay type: functional, cell-based; procedure, shortened: as §2
[15] = target: T1, Free fatty acid receptor 1; assay: Displacement of 3-[4-({2',6'-dimethyl-6-[(4-[3H])phenylmethoxy]biphenyl-3-yl}methoxy)phenyl] propanoic acid from human GPR40 receptor expressed in CHO cell membrane after 90 mins by liquid scintillation counting in the presence of 0.2% BSA; assay type: cell membranes; procedure, shortened: as §4
[16] = Metabolic stability in rat hepatic microsomes; assay type: ADME; details: liver microsomes, read-out: Stability
Rattus norvegicus [17] = species: Rattus norvegicus; assay: Insulinotropic activity in rat INS1(833/15) cells assessed as increase in insulin secretion at 10 uM after 2 hrs by competitive enzyme immunoassay in the presence of 16 mM glucose; assay type: functional, cell-based; procedure, shortened: as §2
Rattus norvegicus [18] = species: Rattus norvegicus; assay: Insulinotropic activity in rat INS1(833/15) cells assessed as increase in insulin secretion at 10 uM after 2 hrs by competitive enzyme immunoassay in the presence of 11 mM glucose; assay type: functional, cell-based; procedure, shortened: as §2
Rattus norvegicus [19] = species: Rattus norvegicus; assay: Insulinotropic activity in rat INS1(833/15) cells assessed as increase in insulin secretion at 10 uM after 2 hrs by competitive enzyme immunoassay in the presence of low concentration of glucose; assay type: functional, cell-based; procedure, shortened: as §2
Rattus norvegicus [20] = assay: Insulinotropic activity in fasted Wistar fatty rat assessed as decrease in blood glucose level at 0.3 mg/kg, po administered 30 mins prior to glucose-challenge by oral glucose tolerance test relative to vehicle treated control; assay type: functional, organism-based; design: dose 0.3 mg/kg
Procedure, shortened: (§5)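 Thirteen-week-old female Wistar fatty rats, overnight fasted, grouped on body weight, PG, TG, NEFA (n = 6). Oral dose (0.1–1 mg/kg, 0.5% methylcellulose vehicle) 30 min before oral glucose 1 g/kg; tail-vein blood at 0, 10, 30, 60, 120 min; plasma glucose by analyzer, insulin by RIA.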

Rattus norvegicus [21] = assay: Induction of hypoglycemia in fasted Sprague-Dawley rat assessed as decrease in plasma glucose level below normal fasting level at 30 mg/kg, po; assay type: organism-based; design: dose 30 mg/kg, route oral; details: in vivo
Procedure, shortened: (§6)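 Eight-week-old male SD rats fasted overnight, grouped by body weight (n = 6), single oral dose in 0.5% methylcellulose vehicle; tail-vein blood before and 0.5, 1, 2, 3 h after dosing; plasma glucose by analyzer, insulin by ELISA; mean ± SD.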

Rattus norvegicus [22] = assay: Insulinotropic activity in po dosed fasted Wistar fatty rat assessed as increase in insulin secretion administered 30 mins prior to glucose-challenge by oral glucose tolerance test relative to vehicle treated control; assay type: functional, organism-based; procedure, shortened: as §5
Rattus norvegicus [23] = assay: Induction of hypoglycemia in fasted Sprague-Dawley rat assessed as increase in insulin secretion level at 30 mg/kg, po after 30 mins; details: in vivo, 0.5 h
Rattus norvegicus [24] = assay: Insulinotropic activity in po dosed fasted Wistar fatty rat assessed as decrease in blood glucose level administered 30 mins prior to glucose-challenge by oral glucose tolerance test relative to vehicle treated control; assay type: functional, organism-based; procedure, shortened: as §5
Rattus norvegicus [25] = assay: Toxicity in rat assessed as adverse effect at 15 to 150 mg/kg, po after 4 weeks; assay type: organism-based; design: dose 15-150 mg/kg, route oral; details: in vivo, 672 h
Procedure, shortened: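 Normal rats dosed orally at 15, 50 and 150 mg/kg for 4 weeks; adverse effects recorded.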

Rattus norvegicus [26] = assay: Induction of hypoglycemia in fasted Sprague-Dawley rat assessed as increase in insulin secretion level at 30 mg/kg, po after 30 mins; assay type: organism-based; design: dose 30 mg/kg, route oral; details: in vivo, 0.5 h; procedure, shortened: as §6
Rattus norvegicus [27] = species: Rattus norvegicus; assay: Insulinotropic activity in rat INS1(833/15) cells assessed as increase in insulin secretion at 30 uM after 2 hrs by competitive enzyme immunoassay in the presence of 11 mM glucose; assay type: functional, cell-based; procedure, shortened: as §2
Rattus norvegicus [28] = assay: Induction of hypoglycemia in fasted Sprague-Dawley rat assessed as decrease in plasma glucose level below normal fasting level at 10 mg/kg, po; assay type: organism-based; design: dose 10 mg/kg, route oral; details: in vivo; procedure, shortened: as §6
Rattus norvegicus [29] = species: Rattus norvegicus; assay: Insulinotropic activity in rat INS1(833/15) cells assessed as increase in insulin secretion at 30 uM after 2 hrs by competitive enzyme immunoassay in the presence of 16 mM glucose; assay type: functional, cell-based; procedure, shortened: as §2
Rattus norvegicus [30] = species: Rattus norvegicus; assay: Insulinotropic activity in rat INS1(833/15) cells assessed as increase in insulin secretion at 30 uM after 2 hrs by competitive enzyme immunoassay in the presence of low concentration of glucose; assay type: functional, cell-based; procedure, shortened: as §2

SMILES	microsomal CLint [2]	Ki [6]	EC50 [8]	logD [11]	Ki [15]	microsomal CLint [16]	Activity (HepG2 [1])	Activity (HepG2 [4])	viability at 24 h, 30 µM [5]	viability at 24 h, 10 µM [10]	further results
CCS(=O)(=O)CCOc1cc(C)c(-c2cccc(COc3ccc(CCC(=O)O)c(F)c3)c2)c(C)c1	6 µL/min/mg	4.2 nM	25 nM	3.02	15 nM	10 µL/min/mg	-1.1%	17.7%	32.5%	79.8%	
CC(C)[C@H]1CC[C@H](C(=O)N[C@H](Cc2ccccc2)C(=O)O)CC1											Activity (Rattus norvegicus [17]): Active; Activity (Rattus norvegicus [18]): Active; Activity (Rattus norvegicus [19]): Active
Cc1cc(OCCCN2CCCC2=O)cc(C)c1-c1cccc(COc2ccc(CCC(=O)O)c(F)c2)c1	7 µL/min/mg	9.7 nM	32 nM	3.51	21 nM	5 µL/min/mg	0.2%	20.3%	30.3%	54.1%	
COc1ccc(Cl)cc1C(=O)NCCc1ccc(S(=O)(=O)NC(=O)NC2CCCCC2)cc1 [GLYBURIDE]											Activity (Rattus norvegicus [26]): Toxic; Activity (Rattus norvegicus [27]): Active; Activity (Rattus norvegicus [28]): Toxic; Activity (Rattus norvegicus [29]): Active; Activity (Rattus norvegicus [30]): Active

Further lines, with some results ahead:

microsomal CLint [2]	Ki [6]	EC50 [8]	logD [11]	Ki [15]	microsomal CLint [16]	SMILES	Activity (HepG2 [1])	Activity (HepG2 [4])	viability at 24 h, 30 µM [5]	viability at 24 h, 10 µM [10]	further results
3 µL/min/mg	6.4 nM	25 nM	3.06	16 nM		Cc1cc(OC2CCS(=O)(=O)CC2)cc(C)c1-c1cccc(COc2ccc(CCC(=O)O)c(F)c2)c1	-0.5%	28.9%	38%	79.8%	Activity (Rattus norvegicus [3]): Active; Activity (Rattus norvegicus [7]): Active; Activity (Rattus norvegicus [9]): inactive; Activity (Rattus norvegicus [12]): inactive; Activity (Rattus norvegicus [13]): Active; Activity (Rattus norvegicus [14]): Dose-dependent effect
2 µL/min/mg	4.5 nM	29 nM	2.14	19 nM		Cc1cc(OCC2(O)CCS(=O)(=O)CC2)cc(C)c1-c1cccc(CNc2ccc(CCC(=O)O)c(F)c2)c1	0.8%	0.5%	75.9%	88.1%	Activity (Rattus norvegicus [20]): Active; Activity (Rattus norvegicus [21]): Non-toxic; Activity (Rattus norvegicus [22]): Dose-dependent effect; Activity (Rattus norvegicus [23]): Toxic; Activity (Rattus norvegicus [24]): Dose-dependent effect; Activity (Rattus norvegicus [25]): Non-toxic
